Key:
[1] = molecular target: T1, 5-hydroxytryptamine receptor 1A (Homo sapiens, UniProt P08908); experiment: Displacement of [3H]-8-OH-DPAT from human 5-HT1A receptor expressed in CHOK1 cell membranes after 60 mins by microbeta scintillation counting method
T1 sequence (P08908 whole entry): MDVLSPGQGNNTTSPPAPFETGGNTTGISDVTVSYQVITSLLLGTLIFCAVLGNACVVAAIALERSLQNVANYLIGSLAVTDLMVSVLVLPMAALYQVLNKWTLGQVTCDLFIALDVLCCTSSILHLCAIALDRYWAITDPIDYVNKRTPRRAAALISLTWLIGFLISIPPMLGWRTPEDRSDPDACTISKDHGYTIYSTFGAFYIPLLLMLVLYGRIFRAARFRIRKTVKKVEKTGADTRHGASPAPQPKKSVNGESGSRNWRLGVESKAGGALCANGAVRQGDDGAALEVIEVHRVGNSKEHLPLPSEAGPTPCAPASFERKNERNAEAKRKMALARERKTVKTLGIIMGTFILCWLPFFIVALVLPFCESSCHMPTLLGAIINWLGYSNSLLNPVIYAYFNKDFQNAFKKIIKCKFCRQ
Summary of the method: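 Membranes from CHO-K1 cells stably expressing human receptor, 10 µg protein/well, in 50 mM Tris pH 7.4 with 10 mM MgSO4, 0.5 mM EDTA, 0.1% ascorbic acid. Compounds at 6 concentrations, 10^-10 to 10^-5 M final, in duplicate; 27 °C. GF/C filtration, cold Tris washes. Ki by one-site fit and Cheng–Prusoff.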

[2] = molecular target: 5-hydroxytryptamine receptor 2A (Homo sapiens, UniProt P28223); experiment: Displacement of [3H]-ketanserin from human 5-HT2A receptor expressed in CHOK1 cell membranes after 60 mins by microbeta scintillation counting method; format: cell-based
Sequence of 5-hydroxytryptamine receptor 2A (P28223 whole entry): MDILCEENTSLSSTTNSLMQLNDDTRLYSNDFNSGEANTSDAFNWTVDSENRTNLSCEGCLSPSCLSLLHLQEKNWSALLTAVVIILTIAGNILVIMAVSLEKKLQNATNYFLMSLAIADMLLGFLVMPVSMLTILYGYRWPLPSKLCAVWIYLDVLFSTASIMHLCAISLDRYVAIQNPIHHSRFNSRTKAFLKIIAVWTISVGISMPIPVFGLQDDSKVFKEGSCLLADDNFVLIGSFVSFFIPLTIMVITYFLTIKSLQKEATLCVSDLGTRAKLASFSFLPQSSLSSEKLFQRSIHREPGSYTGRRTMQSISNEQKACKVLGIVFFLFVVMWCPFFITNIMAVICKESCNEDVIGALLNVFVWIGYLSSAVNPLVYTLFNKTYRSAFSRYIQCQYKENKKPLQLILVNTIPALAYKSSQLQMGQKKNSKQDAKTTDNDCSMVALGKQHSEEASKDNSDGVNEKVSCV

| Compound | Ki [1] | Ki [2] |
| --- | --- | --- |
| CC(=O)c1c(C)cc2oc(=O)cc(C)c2c1OCCCN1CCN(c2ccncc2)CC1 | 154 nM | > 10000 nM |
| Cc1cc(OCCCN2CCN(c3ccccc3C#N)CC2)c2c(C)cc(=O)oc2c1 | 3 nM | 200 nM |
| CC(=O)c1c(C)cc2oc(=O)cc(C)c2c1OCCCN1CCN(c2cccc(Cl)c2Cl)CC1 | 0.4 nM | 66 nM |
| Cc1cc(OCCCCN2CCN(c3cnccn3)CC2)c2c(C)cc(=O)oc2c1 | 6.7 nM | 2300 nM |
| CC(=O)c1c(C)cc2oc(=O)cc(C)c2c1OCCCCN1CCN(c2ccccc2F)CC1 | 0.7 nM | 9 nM |
| CC(=O)c1c(C)cc2oc(=O)cc(C)c2c1OCCCN1CCN(c2ccc(Cl)cc2)CC1 | 1.2 nM | 4 nM |
| COc1cccc(N2CCN(CCCCOc3cc(C)cc4oc(=O)cc(C)c34)CC2)c1 | 1 nM | 184 nM |
| CC(=O)c1c(C)cc2oc(=O)cc(C)c2c1OCCCCN1CCN(c2cccc(Cl)c2Cl)CC1 | 250 nM | 2650 nM |
| CC(=O)c1c(C)cc2oc(=O)cc(C)c2c1OCCCCN1CCN(c2cnccn2)CC1 | 4.8 nM | 2500 nM |
| Cc1cc(OCCCCN2CCN(c3ccc([N+](=O)[O-])cc3)CC2)c2c(C)cc(=O)oc2c1 | 809 nM | > 10000 nM |
| COc1cccc(N2CCN(CCCOc3c(C(C)=O)c(C)cc4oc(=O)cc(C)c34)CC2)c1 | 0.4 nM | 48 nM |
| CC(=O)c1c(C)cc2oc(=O)cc(C)c2c1OCCCN1CCN(c2ccccc2F)CC1 | 0.3 nM | 28 nM |
| CC(=O)c1c(C)cc2oc(=O)cc(C)c2c1OCCCCN1CCN(c2ccc([N+](=O)[O-])cc2)CC1 | 33 nM | 46 nM |
| COc1cccc(N2CCN(CCCCOc3c(C(C)=O)c(C)cc4oc(=O)cc(C)c34)CC2)c1 | 15 nM | 520 nM |
| CC(=O)c1c(C)cc2oc(=O)cc(C)c2c1OCCCN1CCN(c2ccc([N+](=O)[O-])cc2)CC1 | 159 nM | 286 nM |
| Cc1cc(OCCCCN2CCN(c3cccc(Cl)c3Cl)CC2)c2c(C)cc(=O)oc2c1 | 8 nM | 167 nM |
| CC(=O)c1c(C)cc2oc(=O)cc(C)c2c1OCCCCN1CCN(c2ccncc2)CC1 | 308 nM | 1590 nM |
| CC(=O)c1c(C)cc2oc(=O)cc(C)c2c1OCCCN1CCN(c2cnccn2)CC1 | 11 nM | 3000 nM |
| Cc1cc(OCCCCN2CCN(c3ccccc3F)CC2)c2c(C)cc(=O)oc2c1 | 1.7 nM | 120 nM |
| CC(=O)c1c(C)cc2oc(=O)cc(C)c2c1OCCCN1CCN(c2ccccc2C#N)CC1 | 0.3 nM | 64 nM |
| Cc1cc(OCCCCN2CCN(c3ccccc3C#N)CC2)c2c(C)cc(=O)oc2c1 | 1.5 nM | 112 nM |
| CC(=O)c1c(C)cc2oc(=O)cc(C)c2c1OCCCCN1CCN(c2ccc(Cl)cc2)CC1 | 7 nM | 1.7 nM |

Results, then the molecule that gave them:

| Ki [1] | Ki [2] | Compound |
| --- | --- | --- |
| 4 nM | 42 nM | Cc1cc(OCCCN2CCN(c3cccc(Cl)c3Cl)CC2)c2c(C)cc(=O)oc2c1 |
| 250 nM | 4460 nM | CC(=O)c1c(C)cc2oc(=O)cc(C)c2c1OCCCCN1CCOCC1 |
| 3 nM | 55 nM | Cc1cc(OCCCN2CCN(c3ccccc3F)CC2)c2c(C)cc(=O)oc2c1 |
| 6 nM | 106 nM | COc1cccc(N2CCN(CCCOc3cc(C)cc4oc(=O)cc(C)c34)CC2)c1 |
| 161 nM | 70 nM | Cc1cc(OCCCN2CCN(c3ccc(Cl)cc3)CC2)c2c(C)cc(=O)oc2c1 |
| 3500 nM | > 10000 nM | Cc1cc(OCCCCN2CCOCC2)c2c(C)cc(=O)oc2c1 |
| 186 nM | 4570 nM | Cc1cc(OCCCN2CCN(c3cnccn3)CC2)c2c(C)cc(=O)oc2c1 |
| 450 nM | > 5000 nM | Cc1cc(OCCCN2CCN(c3ccncc3)CC2)c2c(C)cc(=O)oc2c1 |
| 1210 nM | > 10000 nM | Cc1cc(OCCCN2CCN(c3ccc([N+](=O)[O-])cc3)CC2)c2c(C)cc(=O)oc2c1 |
| 850 nM | > 10000 nM | CC(=O)c1c(C)cc2oc(=O)cc(C)c2c1OCCCN1CCOCC1 |
| 389 nM | > 5000 nM | Cc1cc(OCCCCN2CCN(c3ccncc3)CC2)c2c(C)cc(=O)oc2c1 |
| 60 nM | 465 nM | Cc1cc(OCCCCN2CCN(c3ccc(Cl)cc3)CC2)c2c(C)cc(=O)oc2c1 |
| 1300 nM | > 10000 nM | Cc1cc(OCCCN2CCOCC2)c2c(C)cc(=O)oc2c1 |

From ChEMBL document CHEMBL4261553 (Medchemcomm, 2017)
